ChEMBL document CHEMBL5724801, “EUbOPEN Chemogenomics Library - Multiplex” (2024)
“And” between values parts separate entries of the source, which are not always exact repeats. Equal values may be shown once.

Tested on: U2OS
Assay: Multiplex assay against U2OS
Type: toxicity, cell-based
Conditions: human
In short: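 At seeding, live cells were stained with Hoechst33342, BioTracker Green Microtubule Cytoskeleton Dye, MitoTracker Red and Annexin V Alexa Fluor 680. After compound addition they were imaged on a CQ1 microscope at 37°C and 5% CO2, and CellPathfinder machine-learning gating sorted them into Hoechst high-intensity objects or normal cells, with normal cells further split into healthy, pyknosed or fragmented nuclei and pyknosed cells into mitotic or apoptotic. Tubulin, mitochondrial-mass and membrane-permeability phenotypes are given as per cents of cells with healthy nuclei.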

[1] = 12 h, 1 µM, compound concentration 1 uM
[2] = 12 h, 10 µM, compound concentration 10 uM
[3] = 24 h, 1 µM, compound concentration 1 uM
[4] = 24 h, 10 µM, compound concentration 10 uM
[5] = 48 h, 1 µM, compound concentration 1 uM
[6] = 48 h, 10 µM, compound concentration 10 uM

Cc1ccc(C(C)(O)c2nc3ccccc3s2)c(C)c1 (centres undefined)
Population Apoptotic (%) [1]: 86% and 100% | Population Fragmented Nuclei (%) [1]: 19% and 17% | Population Healthy Nuclei (%) [1]: 70% and 78% | Population Hoechst High Intensity Objects (%) [1]: 3% and 0% | Population Membrane Permeable-Phenotype (%) [1]: 4% and 9% | Population Mitochondria Different-Phenotype (%) [1]: 1% and 4% | Population Mitotic Cells (%) [1]: 13% and 0% | Population Normal (%) [1]: 96% and 99% | Population Pyknosed Nuclei (%) [1]: 9% and 3% | Population Tubulin-Different-Phenotype (%) [1]: 2% and 5% | Total Cell Count [1]: 249 and 141 | Population Apoptotic (%) [2]: 100% and 66% | Population Fragmented Nuclei (%) [2]: 25% and 18% | Population Healthy Nuclei (%) [2]: 67% and 77% | Population Hoechst High Intensity Objects (%) [2]: 2% and 4% | Population Membrane Permeable-Phenotype (%) [2]: 9% and 3% | Population Mitochondria Different-Phenotype (%) [2]: 3% and 1% | Population Normal (%) [2]: 97% and 95% | Population Pyknosed Nuclei (%) [2]: 6% and 3% | Population Tubulin-Different-Phenotype (%) [2]: 3% and 1% | Total Cell Count [2]: 234 and 89 | Population Apoptotic (%) [3]: 92% and 90% | Population Fragmented Nuclei (%) [3]: 22% and 13% | Population Healthy Nuclei (%) [3]: 69% and 80% | Population Hoechst High Intensity Objects (%) [3]: 1% and 0% | Population Membrane Permeable-Phenotype (%) [3]: 4% and 6% | Population Mitochondria Different-Phenotype (%) [3]: 0% and 3% | Population Mitotic Cells (%) [3]: 7% and 10% | Population Normal (%) [3]: 98% and 99% | Population Pyknosed Nuclei (%) [3]: 8% and 6% | Population Tubulin-Different-Phenotype (%) [3]: 3% and 4% | Total Cell Count [3]: 327 and 159 | Population Apoptotic (%) [4]: 88% and 75% | Population Fragmented Nuclei (%) [4]: 22% and 16% | Population Healthy Nuclei (%) [4]: 71% and 75% | Population Hoechst High Intensity Objects (%) [4]: 1% and 4% | Population Membrane Permeable-Phenotype (%) [4]: 5% and 3% | Population Mitochondria Different-Phenotype (%) [4]: 3% and 1% | Population Mitotic Cells (%) [4]: 11% and 25% | Population Normal (%) [4]: 98% and 95% | Population Pyknosed Nuclei (%) [4]: 6% and 7% | Population Tubulin-Different-Phenotype (%) [4]: 3% | Total Cell Count [4]: 272 and 113 | Population Apoptotic (%) [5]: 88% and 94% | Population Fragmented Nuclei (%) [5]: 16% and 15% | Population Healthy Nuclei (%) [5]: 74% and 76% | Population Hoechst High Intensity Objects (%) [5]: 2% and 3% | Population Membrane Permeable-Phenotype (%) [5]: 5% and 6% | Population Mitochondria Different-Phenotype (%) [5]: 2% and 3% | Population Mitotic Cells (%) [5]: 11% and 5% | Population Normal (%) [5]: 97% and 96% | Population Pyknosed Nuclei (%) [5]: 9% and 8% | Population Tubulin-Different-Phenotype (%) [5]: 2% and 5% | Total Cell Count [5]: 442 and 215 | Population Apoptotic (%) [6]: 96% and 85% | Population Fragmented Nuclei (%) [6]: 23% and 11% | Population Healthy Nuclei (%) [6]: 69% and 83% | Population Hoechst High Intensity Objects (%) [6]: 2% and 5% | Population Membrane Permeable-Phenotype (%) [6]: 6% and 5% | Population Mitochondria Different-Phenotype (%) [6]: 1% | Population Normal (%) [6]: 97% and 94% | Population Pyknosed Nuclei (%) [6]: 7% and 5% | Population Tubulin-Different-Phenotype (%) [6]: 4% | Total Cell Count [6]: 365 and 147

COCCn1c(C)c(C)s/c1=N\C(=O)C1C(C)(C)C1(C)C
Population Apoptotic (%) [1]: 88% and 71% | Population Fragmented Nuclei (%) [1]: 24% and 20% | Population Healthy Nuclei (%) [1]: 69% and 74% | Population Hoechst High Intensity Objects (%) [1]: 0% | Population Membrane Permeable-Phenotype (%) [1]: 8% and 11% | Population Mitochondria Different-Phenotype (%) [1]: 1% and 3% | Population Mitotic Cells (%) [1]: 11% and 28% | Population Normal (%) [1]: 99% and 100% | Population Pyknosed Nuclei (%) [1]: 6% and 5% | Population Tubulin-Different-Phenotype (%) [1]: 3% and 5% | Total Cell Count [1]: 271 and 135 | Population Apoptotic (%) [2]: 73% and 80% | Population Fragmented Nuclei (%) [2]: 33% and 20% | Population Healthy Nuclei (%) [2]: 52% and 68% | Population Hoechst High Intensity Objects (%) [2]: 2% and 0% | Population Membrane Permeable-Phenotype (%) [2]: 10% and 9% | Population Mitochondria Different-Phenotype (%) [2]: 4% and 3% | Population Mitotic Cells (%) [2]: 26% and 20% | Population Normal (%) [2]: 97% and 100% | Population Pyknosed Nuclei (%) [2]: 13% and 11% | Population Tubulin-Different-Phenotype (%) [2]: 5% and 4% | Total Cell Count [2]: 220 and 135 | Population Apoptotic (%) [3]: 89% and 83% | Population Fragmented Nuclei (%) [3]: 18% | Population Healthy Nuclei (%) [3]: 75% and 77% | Population Hoechst High Intensity Objects (%) [3]: 0% | Population Membrane Permeable-Phenotype (%) [3]: 5% and 9% | Population Mitochondria Different-Phenotype (%) [3]: 3% | Population Mitotic Cells (%) [3]: 10% and 16% | Population Normal (%) [3]: 99% | Population Pyknosed Nuclei (%) [3]: 6% and 3% | Population Tubulin-Different-Phenotype (%) [3]: 2% and 4% | Total Cell Count [3]: 314 and 157 | Population Apoptotic (%) [4]: 80% and 88% | Population Fragmented Nuclei (%) [4]: 28% and 21% | Population Healthy Nuclei (%) [4]: 58% and 66% | Population Hoechst High Intensity Objects (%) [4]: 1% | Population Membrane Permeable-Phenotype (%) [4]: 8% and 10% | Population Mitochondria Different-Phenotype (%) [4]: 8% and 1% | Population Mitotic Cells (%) [4]: 19% and 11% | Population Normal (%) [4]: 98% | Population Pyknosed Nuclei (%) [4]: 12% | Population Tubulin-Different-Phenotype (%) [4]: 2% and 9% | Total Cell Count [4]: 257 and 141 | Population Apoptotic (%) [5]: 94% and 100% | Population Fragmented Nuclei (%) [5]: 12% and 15% | Population Healthy Nuclei (%) [5]: 79% | Population Hoechst High Intensity Objects (%) [5]: 1% | Population Membrane Permeable-Phenotype (%) [5]: 5% and 9% | Population Mitochondria Different-Phenotype (%) [5]: 2% and 1% | Population Mitotic Cells (%) [5]: 5% and 0% | Population Normal (%) [5]: 98% | Population Pyknosed Nuclei (%) [5]: 8% and 4% | Population Tubulin-Different-Phenotype (%) [5]: 4% and 5% | Total Cell Count [5]: 459 and 218 | Population Apoptotic (%) [6]: 81% and 96% | Population Fragmented Nuclei (%) [6]: 22% and 15% | Population Healthy Nuclei (%) [6]: 62% and 71% | Population Hoechst High Intensity Objects (%) [6]: 2% and 1% | Population Membrane Permeable-Phenotype (%) [6]: 11% and 4% | Population Mitochondria Different-Phenotype (%) [6]: 4% | Population Normal (%) [6]: 97% and 98% | Population Pyknosed Nuclei (%) [6]: 14% and 12% | Population Tubulin-Different-Phenotype (%) [6]: 5% and 2% | Total Cell Count [6]: 305 and 206
